One compound from ChEMBL document CHEMBL3425511 (J Med Chem, 2015) can be followed below.

What is called half-life is the time needed for the level to fall by half in the phase considered. Broadly, the clearance is a measure of how efficiently the substance is removed, as volume per time. In general, Cmax refers to the maximum level reached in the sampled fluid or tissue. A word on the bioavailability: it is dose-corrected exposure relative to a reference, in per cent. One may read the ED50 as the dose that gives a 50% effect, or the effect in half of the subjects.

The nature of series [1]: Half life in dog at 10 mg/kg, po. Type of series: ADME, organism-based, Canis lupus familiaris. Further details: dose 10 mg/kg, route oral. The conditions noted are these: in vivo. A digest of the protocol: (§1)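 Oral dosing at 10 mg/kg as a solution of the sodium salt in 20% HPβCD, n = 4 animals per group.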
In series [2] the target is Voltage-gated inwardly rectifying potassium channel KCNH2 (Homo sapiens, UniProt Q12809). The experiment in a line: Displacement of [3H]-astemizole from recombinant human ERG at 10 uM. A general note: In a radioligand displacement assay an active substance lowers the binding of a labelled ligand.
Voltage-gated inwardly rectifying potassium channel KCNH2, sequence (Q12809 whole entry): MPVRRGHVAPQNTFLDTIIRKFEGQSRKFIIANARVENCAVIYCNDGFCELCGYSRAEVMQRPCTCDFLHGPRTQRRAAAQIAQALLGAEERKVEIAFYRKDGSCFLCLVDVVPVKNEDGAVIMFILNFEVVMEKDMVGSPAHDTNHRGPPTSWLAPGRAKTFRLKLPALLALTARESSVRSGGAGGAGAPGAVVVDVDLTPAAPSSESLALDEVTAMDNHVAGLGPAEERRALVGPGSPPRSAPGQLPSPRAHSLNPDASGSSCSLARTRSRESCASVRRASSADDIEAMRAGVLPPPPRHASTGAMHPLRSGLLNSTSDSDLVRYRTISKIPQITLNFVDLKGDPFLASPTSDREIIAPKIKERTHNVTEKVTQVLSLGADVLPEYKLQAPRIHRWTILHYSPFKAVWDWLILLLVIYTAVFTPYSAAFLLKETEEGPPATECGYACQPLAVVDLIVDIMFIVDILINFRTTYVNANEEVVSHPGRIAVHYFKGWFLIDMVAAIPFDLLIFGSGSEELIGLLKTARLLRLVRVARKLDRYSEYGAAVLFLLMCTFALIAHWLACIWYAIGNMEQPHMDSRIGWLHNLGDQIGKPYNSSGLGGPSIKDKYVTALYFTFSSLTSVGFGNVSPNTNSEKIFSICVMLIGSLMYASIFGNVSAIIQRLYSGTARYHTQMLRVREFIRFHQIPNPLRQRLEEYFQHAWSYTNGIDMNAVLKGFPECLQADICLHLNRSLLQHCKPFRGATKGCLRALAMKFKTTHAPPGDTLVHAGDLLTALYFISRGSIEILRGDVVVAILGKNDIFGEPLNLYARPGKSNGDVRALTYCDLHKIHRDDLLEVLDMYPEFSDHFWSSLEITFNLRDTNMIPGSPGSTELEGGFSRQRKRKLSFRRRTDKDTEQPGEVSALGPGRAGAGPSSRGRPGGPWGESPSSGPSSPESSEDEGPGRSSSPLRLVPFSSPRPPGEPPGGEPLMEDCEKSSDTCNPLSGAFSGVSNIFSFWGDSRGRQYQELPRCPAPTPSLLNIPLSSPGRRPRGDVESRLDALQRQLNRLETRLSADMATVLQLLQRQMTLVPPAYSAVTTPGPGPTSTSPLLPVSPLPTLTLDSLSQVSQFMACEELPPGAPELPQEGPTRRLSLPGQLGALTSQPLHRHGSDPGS
Series [3] can be described thus: Clearance in mouse at 2 mg/kg, iv. The format is ADME, organism-based. Further details: dose 2 mg/kg, route intravenous. The conditions noted are these: in vivo. In short, it runs like this:
(§2)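 Intravenous dosing at 2 mg/kg as a solution of the sodium salt in 20% HPβCD, n = 4 animals per group.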

Series [4] has as its system Rattus norvegicus. In words: Reversal of complete freund's adjuvant-induced thermal hypersensitivity in po dosed Sprague-Dawley rat assessed as plasma concentration required to reach ED80 measured at 100 mins. The format is functional. A digest of the protocol:
(§3)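 Rats dosed orally 100 min before radiant-heat testing. For CFA, plasma taken right after behavioural testing; for carrageenan, taken from a separate group dosed identically. Blood collected on lithium heparin and centrifuged, plasma stored at −80 °C. Plasma levels matching ED50 and ED80 (EC50/EC80) computed from the dose−response data.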

For series [5], the target named is T1, Transient receptor potential cation channel subfamily V member 2 (Homo sapiens) (UniProt Q9Y5S1).
T1 sequence (whole entry): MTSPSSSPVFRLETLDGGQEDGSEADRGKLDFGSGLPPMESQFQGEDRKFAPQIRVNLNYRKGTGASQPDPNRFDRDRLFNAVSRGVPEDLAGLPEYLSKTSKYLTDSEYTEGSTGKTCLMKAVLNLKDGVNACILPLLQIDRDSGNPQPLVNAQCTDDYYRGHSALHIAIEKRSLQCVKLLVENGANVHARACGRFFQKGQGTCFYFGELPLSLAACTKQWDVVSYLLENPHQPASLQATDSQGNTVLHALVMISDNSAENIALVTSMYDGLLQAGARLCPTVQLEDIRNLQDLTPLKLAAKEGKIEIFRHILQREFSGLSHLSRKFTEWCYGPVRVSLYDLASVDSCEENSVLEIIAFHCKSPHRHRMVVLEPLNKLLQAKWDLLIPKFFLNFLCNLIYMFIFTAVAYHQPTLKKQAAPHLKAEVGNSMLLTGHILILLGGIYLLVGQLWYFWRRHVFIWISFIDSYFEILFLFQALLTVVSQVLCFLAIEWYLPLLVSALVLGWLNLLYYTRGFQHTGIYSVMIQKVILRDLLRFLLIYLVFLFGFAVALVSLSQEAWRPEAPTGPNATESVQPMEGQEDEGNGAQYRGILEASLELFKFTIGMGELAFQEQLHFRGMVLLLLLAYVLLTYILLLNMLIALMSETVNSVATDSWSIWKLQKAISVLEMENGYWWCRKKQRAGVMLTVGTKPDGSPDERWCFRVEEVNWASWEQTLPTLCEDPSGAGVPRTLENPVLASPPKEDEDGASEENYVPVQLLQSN
The experiment in a line: Effect on TRPV2 (unknown origin).

A short description of series [6]: Cmax in dog at 10 mg/kg, po. Type of series: ADME, organism-based, Canis lupus familiaris. Further details: dose 10 mg/kg, route oral. The conditions noted are these: in vivo. A digest of the protocol: as §1
The subject of series [7] is Rattus norvegicus. In words: Toxicity in Sprague-Dawley rat assessed as increase in core body temperature at 100 mg/kg, po measured after 30 to 180 mins by rectal thermometer relative to vehicle-treated control. The format is organism-based. Further details: dose 100 mg/kg, route oral. The conditions noted are these: in vivo. In short, it runs like this:
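Male Sprague-Dawley rats, food deprived 18 h, given single oral dose 100 mg/kg or vehicle (HPβCD), n = 8 per group; core temperature taken by rectal thermometer over 3 h. Analysis by two-way repeated-measure ANOVA (vehicle vs compound) with Bonferroni post-tests.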

Series [8] relates to Rattus norvegicus. The experiment in a line: Reversal of complete freund's adjuvant-induced thermal hypersensitivity in Sprague-Dawley rat at 10 mg/kg, po measured after 30 to 180 mins. The format is functional, organism-based. Further details: dose 10 mg/kg.
For series [9], the target named is Transient receptor potential cation channel subfamily A member 1 (Homo sapiens) (UniProt O75762). In words: Effect on TRPA1 (unknown origin).
Transient receptor potential cation channel subfamily A member 1 (Homo sapiens), sequence (O75762 whole entry): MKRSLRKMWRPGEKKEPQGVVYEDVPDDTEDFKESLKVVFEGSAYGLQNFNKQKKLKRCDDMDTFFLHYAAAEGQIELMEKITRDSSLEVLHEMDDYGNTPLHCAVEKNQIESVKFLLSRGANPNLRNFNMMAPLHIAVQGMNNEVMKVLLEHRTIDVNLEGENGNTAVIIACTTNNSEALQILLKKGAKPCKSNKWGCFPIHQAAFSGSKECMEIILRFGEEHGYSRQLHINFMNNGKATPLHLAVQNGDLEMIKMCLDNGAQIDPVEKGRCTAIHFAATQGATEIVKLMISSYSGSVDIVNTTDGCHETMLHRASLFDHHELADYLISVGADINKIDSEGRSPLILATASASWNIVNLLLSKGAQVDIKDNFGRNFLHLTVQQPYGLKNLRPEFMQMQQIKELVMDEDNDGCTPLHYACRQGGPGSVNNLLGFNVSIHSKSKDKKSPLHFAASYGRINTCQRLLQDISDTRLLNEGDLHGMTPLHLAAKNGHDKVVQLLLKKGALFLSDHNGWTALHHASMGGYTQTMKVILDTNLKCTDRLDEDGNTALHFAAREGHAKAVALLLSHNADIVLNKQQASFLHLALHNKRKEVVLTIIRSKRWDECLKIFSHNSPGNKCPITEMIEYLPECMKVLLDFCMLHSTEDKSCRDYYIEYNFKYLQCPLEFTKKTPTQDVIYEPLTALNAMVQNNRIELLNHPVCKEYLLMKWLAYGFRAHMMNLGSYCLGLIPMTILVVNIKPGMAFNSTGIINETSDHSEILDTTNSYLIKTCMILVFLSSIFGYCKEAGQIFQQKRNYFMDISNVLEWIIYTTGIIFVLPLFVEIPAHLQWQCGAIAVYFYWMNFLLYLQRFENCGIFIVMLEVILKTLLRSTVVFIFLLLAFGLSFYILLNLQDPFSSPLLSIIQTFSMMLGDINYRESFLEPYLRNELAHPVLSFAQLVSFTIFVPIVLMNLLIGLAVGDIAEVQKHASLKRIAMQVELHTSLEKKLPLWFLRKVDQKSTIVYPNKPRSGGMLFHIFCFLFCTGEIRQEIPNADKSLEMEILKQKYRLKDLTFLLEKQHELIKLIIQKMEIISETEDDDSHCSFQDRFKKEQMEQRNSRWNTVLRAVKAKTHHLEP
Series [10] can be described thus: Volume of distribution at steady state in mouse at 2 mg/kg, iv. The format is ADME, organism-based. Details: dose 2 mg/kg, route intravenous. The conditions noted are these: in vivo, read-out: Vdss. A digest of the protocol: (§4)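 Intravenous dosing at 2 mg/kg as a solution of the sodium salt in 20% HPβCD, n = 4 animals per group. Vss derived from the plasma pharmacokinetic profile.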

The test system of series [11] is Rattus norvegicus. In words: Reversal of complete freund's adjuvant-induced thermal hypersensitivity in po dosed Sprague-Dawley rat assessed as plasma concentration required to reach ED50 measured at 100 mins. Type of series: functional. In short, it runs like this: as §3
Series [12] is described as follows: Volume of distribution at steady state in dog at 2 mg/kg, iv. Type of series: ADME, organism-based, Canis lupus familiaris. Further details: dose 2 mg/kg, route intravenous. The conditions noted are these: in vivo, read-out: Vdss. A digest of the protocol:
as §4

Series [13] can be described thus: Clearance in rat at 2 mg/kg, iv. The conditions noted are these: in vivo. Details: dose 2 mg/kg, route intravenous. The format is ADME, organism-based. A digest of the protocol: as §2
In series [14] the test system is Rattus norvegicus. In words: Reversal of carrageenan-induced thermal hypersensitivity in po dosed Sprague-Dawley rat assessed as plasma concentration required to reach ED80 measured at 100 mins. Type of series: functional. In short, it runs like this:
as §3

Series [15] is described as follows: Oral bioavailability in mouse at 10 mg/kg. The conditions noted are these: in vivo. The format is ADME, organism-based. A digest of the protocol:
as §1

The subject of series [16] is Rattus norvegicus. The experiment in a line: Reversal of complete freund's adjuvant-induced thermal hypersensitivity in po dosed Sprague-Dawley rat measured at 100 mins. The format is functional. A digest of the protocol:
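Male Sprague−Dawley rats (195−350 g), intraplantar CFA (100 μL, 1:1 CFA:saline) with testing 24 h later, or carrageenan-λ (200 μL, 10 mg/mL) with testing 3 h later. Radiant heat withdrawal latency, 10−15 s baseline, 20 s cutoff; rats with ≥25% latency drop kept. Oral dosing at 2.5 mL/kg. Percent reversal = (treatment − post)/(pre − post) × 100, scored blind.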

Each structure is given as a SMILES string. The source made the active and inactive calls.

The compound `CC(C)(O)c1ccccc1-c1ccc2[nH]c(/C=C/c3ccc(C(F)(F)F)cc3)nc2c1` had a half-life in series [1] of 1.4 h. Also, the “inhibition (INH)” value in series [2] is “Not Active”. The clearance amounted to 10.5 mL/min/kg in [3] and 33 mL/min/kg in series [13]. Besides, the Activity in the series on Rattus norvegicus [4] is 270.8 ng/mL; in the series on Rattus norvegicus [7], “Non-toxic”; in the series on Rattus norvegicus [11], 41.9 ng/mL; in the series with Rattus norvegicus [14], 9.2 ng/mL. Further, the outcome in [5] and in [9] was inactive. In series [6], this compound yielded a Cmax of 1610 ng/mL. Besides, the outcome with Rattus norvegicus [8] was Active. For the same compound, the Vd in [10] was determined as 2.5 L/kg; in [12], 2.7 L/kg. In [15], this compound came in with a bioavailability of 83.3%. In addition, the ED50 in the series with Rattus norvegicus [16] came out at 1.8 mg/kg. In addition, the ED80 in the series with Rattus norvegicus [16] was 7.8 mg/kg.
